Experimental data pooled from the literature.
Lines come from different studies, so protocols differ.
Enoyl-[acyl-carrier-protein] reductase [NADPH] FabI: Enoyl-[acyl-carrier-protein] reductase [NADPH] FabI (Staphylococcus aureus, UniProt Q6GI75)
CYP1A1: Cytochrome P450 1A1 (CYP1A1, Homo sapiens, UniProt P04798)

For `CCc1cc(O)c(Oc2ccccc2)cc1F`, the Ki was 0.09 nM (Enoyl-[acyl-carrier-protein] reductase [NADPH] FabI; enzyme activity, inhibitor).
`CCn1c(-c2nc3cc(C(=O)N4CCC[C@@H](N)C4)cc(OC)c3n2C)cc2cccnc21` has a Ki of 570000 nM (Protein-arginine deiminase type-1 (PADI1, Homo sapiens, UniProt Q9ULC6); enzyme activity, inhibitor).
`C#Cc1ccc2c(=O)cc(-c3ccccc3)oc2c1` has a Ki of 24 nM (CYP1A1; enzyme activity, inhibitor, fluorescence; 6 min, pH 7.6).
`CC[C@H](C)[C@H](NC(=O)[C@H](CCC(=O)O)NC(=O)[C@H](CC(=O)O)NC(=O)CNC(=O)[C@H](CC(C)C)NC(=O)[C@H](CCCNC(=N)N)NC(=O)[C@H](CCC(N)=O)NC(=O)[C@H](CC(C)C)NC(=O)[C@H](CO)NC(=O)[C@H](CCC(N)=O)NC(=O)[C@@H](NC(=O)[C@H](CC(C)C)NC(=O)[C@H](Cc1c[nH]c2ccccc12)NC(=O)[C@@H](NC(=O)[C@H](CCC(=O)O)NC(=O)[C@@H]1CCCN1C(=O)[C@H](CCCNC(=N)N)NC(C)=O)[C@@H](C)CC)[C@@H](C)O)C(=O)N[C@@H](CC(N)=O)C(=O)N[C@@H](C)C(=O)N[C@@H](Cc1ccc(O)cc1)C(=O)N[C@@H](Cc1ccc(O)cc1)C(=O)N[C@@H](C)C(=O)N[C@@H](CCCNC(=N)N)C(N)=O` has a Ki of 360 nM (Bcl-2-like protein 2 (BCL2L2, Homo sapiens, UniProt Q92843); ligand displacement, FP).
With `COc1cc(O)c(CC=C(C)C)c2c1C(=O)CC(c1ccc(O)cc1)O2` (centres unmarked) the Ki was 1600 nM (CYP1A1; enzyme activity, inhibitor, fluorescence; 15 min, pH 7.4).
With `N#Cc1cc(Br)ccc1Oc1ccc(Cl)cc1O` the Ki was 0.17 nM (Enoyl-[acyl-carrier-protein] reductase [NADPH] FabI; enzyme activity, inhibitor).
For `NCCCC[C@H](NC(=O)[C@@H]1CCCN1C(=O)[C@@H]1CSSC[C@H](NC(=O)CNC(=O)CNC(=O)CN)C(=O)N[C@@H](Cc2ccc(O)cc2)C(=O)N[C@@H](Cc2ccccc2)C(=O)N[C@@H](CCC(N)=O)C(=O)N[C@@H](CC(N)=O)C(=O)N1)C(=O)NCC(N)=O`, the Ki was 1100 nM (Vasopressin V1a receptor (AVPR1A, Homo sapiens, UniProt P37288); ligand displacement, radioligand; cell membranes).
`O=C(O)CCC(NC(=O)NC(CCCCNC(=O)CCCCCCC(=O)NC(CCCCNC(=O)CN1CCN(CC(=O)O)CCN(CC(=O)O)CCN(CC(=O)O)CC1)C(=O)OCc1ccccc1)C(=O)O)C(=O)O.[Ga+3]` (centres unmarked) has a Ki of 29 nM (Glutamate carboxypeptidase 2 (FOLH1, Homo sapiens, UniProt Q04609); enzyme activity, inhibitor, fluorescence).
